In ChEMBL document CHEMBL1629572 (Antimicrob Agents Chemother, 2009):

How the values were obtained:
[1] = Inhibition of Influenza B virus (B/Yokohama/UT2203/2005)) neuraminidase N294S mutant after 30 mins by fluorescence analysis
Outline: (§1)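 Virus NA source was mixed with compound in 32.5 mM MES-NaOH pH 6.5 with 4 mM CaCl2 and preincubated 10 min at room temperature. Reaction ran 30 min at room temperature with 100 μM (final) 4-MU-NANA. Fluorescence was read at ex 360/em 460 nm, in triplicate. IC50 came from linear regression of residual activity against log concentration, using concentrations giving 10–90% residual activity.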

[2] = Inhibition of Influenza B virus (B/Yokohama/UT3318/2005)) neuraminidase N294S mutant after 30 mins by fluorescence analysis; outline: as §1

CO[C@@H]([C@@H]1OC(C(=O)O)=C[C@H](NC(=N)N)[C@H]1NC(C)=O)[C@H](O)CO [LANINAMIVIR]
IC50 [1]: 48.9 nM
IC50 [2]: 30.2 nM

CC(=O)N[C@H]1[C@H]([C@H](O)[C@H](O)CO)OC(C(=O)O)=C[C@@H]1NC(=N)N [ZANAMIVIR]
IC50 [1]: 33.6 nM
IC50 [2]: 20 nM
